Consider ten molecules from ChEMBL document CHEMBL1154329, “Structure and cytotoxicity of arnamial and related fungal sesquiterpene aryl esters” (J Nat Prod, 2009).

Experiment [1] relates to CCRF-CEM. Nature of the experiment: Cytotoxicity against human CCRF-CEM cells at <=100 uM after 48 hrs by MTT assay. In kind it is functional, cell-based. In a few lines:
(§1)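 All four lines kept in RPMI 1640 with 10% FBS, 1% GlutaMAX, penicillin/streptomycin. Cells seeded at (2.5-5.0) × 10^4 per well and held overnight at 37 °C. Compounds added as 2-fold DMSO dilutions, top final concentration 100 µM, 0.5% DMSO final. Triplicates, 48 h, 37 °C, 5% CO2. MTT 1 mg/mL added for 3 h. IC50 is the mean of three replicate experiments.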
In general terms: Tetrazolium dyes change colour on reduction, which living cells bring about.

Experiment [2] deals with Jurkat. Nature of the experiment: Cytotoxicity against human Jurkat T cells at <=100 uM after 48 hrs by MTT assay. In kind it is functional, cell-based. In a few lines:
as §1

For experiment [3], the system named is HCT-116. Nature of the experiment: Cytotoxicity against human HCT116 cells at <=100 uM after 48 hrs by MTT assay. Format: functional, cell-based. In a few lines: as §1
The subject of experiment [4] is MCF7. Nature of the experiment: Cytotoxicity against human MCF7 cells at <=100 uM after 48 hrs by MTT assay. Format: functional, cell-based. In a few lines:
as §1

Experiment [5] concerns Jurkat. Nature of the experiment: Induction of apoptosis in human Jurkat T cells assessed as increase in DNA fragmentation at 0.33 uM after 6 hrs by ELISA relative to control. In kind it is functional. In a few lines: (§2)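 Jurkat T cells at 1 × 10^6 cells/mL exposed for 6 h. DNA fragmentation measured as histone-DNA complexes by histone ELISA and expressed as fold increase over untreated cells.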
In general terms: ELISA stands for enzyme-linked immunosorbent assay.

Experiment [6] relates to Jurkat. Nature of the experiment: Induction of apoptosis in human Jurkat T cells assessed as activation of caspase3 at 0.3 uM after 6 hrs relative to control. Format: functional. The procedure, abridged: (§3)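 Jurkat T cells at 1 × 10^6 cells/mL treated for 6 h, then centrifuged at 4 °C, washed and homogenized. Caspase-3 activity read with DEVD-AMC substrate at 200 nM. Rate of fluorescence increase normalized to Bradford protein, expressed as fold over untreated cells. Three independent experiments.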

For experiment [7], the system named is Jurkat. Nature of the experiment: Cytotoxicity against human Jurkat T cells after 48 hrs by MTT assay. Format: functional, cell-based. In a few lines: as §1
Experiment [8] deals with CCRF-CEM. Nature of the experiment: Cytotoxicity against human CCRF-CEM cells after 48 hrs by MTT assay. Format: functional, cell-based. The procedure, abridged:
as §1

In experiment [9] the test system is HCT-116. Nature of the experiment: Cytotoxicity against human HCT116 cells after 48 hrs by MTT assay. In kind it is functional, cell-based. Conditions: HCT-116, 48 h. The procedure, abridged: as §1
Experiment [10] deals with MCF7. Nature of the experiment: Cytotoxicity against human MCF7 cells after 48 hrs by MTT assay. Format: functional, cell-based. Conditions: MCF7, 48 h. The procedure, abridged:
as §1

Experiment [11] deals with Jurkat. Nature of the experiment: Induction of apoptosis in human Jurkat T cells assessed as increase in DNA fragmentation at 10 uM after 6 hrs by ELISA relative to control. Format: functional. In a few lines: as §2
Experiment [12] deals with Jurkat. Nature of the experiment: Induction of apoptosis in human Jurkat T cells assessed as activation of caspase3 at 10 uM after 6 hrs relative to control. Format: functional. The procedure, abridged: as §3

SMILES strings stand for the structures. Activity calls are given as the source filed them. The calls are words filed in the database; no cut-off is given here. Starred links: 1 amine or outer side, 2 acyl side, 3 side chain; linkers in the order of their positions; H or OH if unused. Positions of bridges follow the written chain, without caps; N, C: chain ends. Non-standard residues stand in square brackets, D forms with d. Residues, ends and D or L forms follow the SMILES beside them. Chains are numbered I, II in the order given. Actinocin(1to9) = Cc1c2oc3c(C)ccc(C(=O)[*:2])c3nc-2c(C(=O)[*:1])c(N)c1=O; NMeV = CN[C@H](C(=O)O)C(C)C; Sar = CNCC(=O)O Bounds are passed on as bounds.

As to `Cc1cc(O)cc(O)c1C(=O)O[C@@H]1C[C@]2(C)[C@H]3[C@@H](O)C(C)(C)C[C@@]3(O)C=C(C=O)[C@]12O`, the result in the experiment with CCRF-CEM [1], with Jurkat [2], with HCT-116 [3] and in the experiment on MCF7 [4] was inactive.
As for `Cc1c2oc3c(C)ccc(C(=O)N[C@@H]4C(=O)N[C@H](C(C)C)C(=O)N5CCC[C@H]5C(=O)N(C)CC(=O)N(C)[C@@H](C(C)C)C(=O)O[C@@H]4C)c3nc-2c(C(=O)N[C@@H]2C(=O)N[C@H](C(C)C)C(=O)N3CCC[C@H]3C(=O)N(C)CC(=O)N(C)[C@@H](C(C)C)C(=O)O[C@@H]2C)c(N)c1=O` [DACTINOMYCIN] (I: T[dV]P[Sar][NMeV] / II: T[dV]P[Sar][NMeV]; ester I:1-I:C, II:1-II:C; linker I:N-II:N via Actinocin(1to9)), the “fold change (FC)” value stood at 4.3 with Jurkat [5] and 5.7 in the experiment on Jurkat [6].
One may read the IC50 as the point on the concentration scale where inhibition reaches its midpoint. Regarding `COc1cc(O)c(C(=O)O[C@@H]2C[C@]3(C)[C@H]4[C@@H](O)C(C)(C)C[C@@]4(O)C=C(C=O)[C@]23O)c(C)c1Cl` [MELLEDONAL C], the IC50 in the experiment with Jurkat [7] is 58.8 µM; with CCRF-CEM [8], 14.8 µM; in the experiment with HCT-116 [9] it was greater than 100 µM; in the experiment with MCF7 [10] it was greater than 100 µM.
As for `Cc1cc(O)cc(O)c1C(=O)O[C@@H]1C[C@]2(C)[C@@H]3[C@H](C=C(C=O)[C@]12O)CC(C)(C)[C@@H]3O`, the IC50 in the experiment with Jurkat [7] is 86.2 µM; in the experiment with CCRF-CEM [8], 63.2 µM; in the experiment on HCT-116 [9], greater than 100 µM; with MCF7 [10] it was greater than 100 µM.
Take `Cc1cc(O)cc(O)c1C(=O)O[C@@H]1C[C@]2(C)[C@H]3[C@@H](O)C(C)(C)C[C@@]3(O)C=C(CO)[C@]12O`: the outcome in the experiment on CCRF-CEM [1], in the experiment with Jurkat [2], in the experiment with HCT-116 [3] and in the experiment with MCF7 [4] was inactive.
In the case of `COc1cc(O)c(C(=O)O[C@@H]2C[C@@]3(C)C2=C(C=O)[C@@H](O)[C@@H]2CC(C)(C)C[C@@H]23)c(C)c1Cl` [ARNAMIAL], the IC50 in the experiment on Jurkat [7] amounted to 3.93 µM; with CCRF-CEM [8] it was 8.91 µM; in the experiment on HCT-116 [9], 10.7 µM; with MCF7 [10] it was 15.4 µM. Moreover, the “fold change (FC)” value is on record as 4.5 in the experiment on Jurkat [11] and 18.1 with Jurkat [12].
Turning to `COc1cc(O)c(C(=O)O[C@@H]2C[C@]3(C)[C@H]4[C@@H](O)C(C)(C)C[C@@]4(O)C=C(CO)[C@]23O)c(C)c1Cl` [MELLEOLIDE D], the IC50 with Jurkat [7] is greater than 100 µM; in the experiment on CCRF-CEM [8] it was 61.7 µM; in the experiment on HCT-116 [9], greater than 100 µM; in the experiment on MCF7 [10] it was greater than 100 µM.
Turning to `COc1cc(C)c(C(=O)O)c(O)c1`, the outcome in the experiment on CCRF-CEM [1], in the experiment with Jurkat [2], with HCT-116 [3] and with MCF7 [4] was inactive.
For the molecule `COc1cc(C)c(C(=O)O[C@@H]2C[C@]3(C)[C@H]4[C@@H](O)C(C)(C)C[C@@]4(O)C=C(CO)[C@]23O)c(O)c1`, the result with CCRF-CEM [1], in the experiment on Jurkat [2], in the experiment on HCT-116 [3] and in the experiment on MCF7 [4] was inactive.
Take `Cc1cc(O)cc(O)c1C(=O)O`: the result in the experiment on CCRF-CEM [1], in the experiment with Jurkat [2], in the experiment on HCT-116 [3] and with MCF7 [4] was inactive.
